Values after ≈ are worked out from the molar mass of the structure shown.
Legend:
[1] = target: Mitogen-activated protein kinase 11 (Homo sapiens) (UniProt Q15759); experiment: Inhibition of SAPK2b/p38--beta-2 at 10 uM
Method in brief: (§1)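 Kinase panel run at Upstate (Dundee). Each compound was tested at 10 µM against each enzyme and reported as % inhibition.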

[2] = target: Mitogen-activated protein kinase 8 (Homo sapiens) (UniProt P45983); experiment: Inhibition of JNK/SAPK1c at 10 uM; method in brief: as §1
Chain of Mitogen-activated protein kinase 8 (Homo sapiens) (P45983 whole entry): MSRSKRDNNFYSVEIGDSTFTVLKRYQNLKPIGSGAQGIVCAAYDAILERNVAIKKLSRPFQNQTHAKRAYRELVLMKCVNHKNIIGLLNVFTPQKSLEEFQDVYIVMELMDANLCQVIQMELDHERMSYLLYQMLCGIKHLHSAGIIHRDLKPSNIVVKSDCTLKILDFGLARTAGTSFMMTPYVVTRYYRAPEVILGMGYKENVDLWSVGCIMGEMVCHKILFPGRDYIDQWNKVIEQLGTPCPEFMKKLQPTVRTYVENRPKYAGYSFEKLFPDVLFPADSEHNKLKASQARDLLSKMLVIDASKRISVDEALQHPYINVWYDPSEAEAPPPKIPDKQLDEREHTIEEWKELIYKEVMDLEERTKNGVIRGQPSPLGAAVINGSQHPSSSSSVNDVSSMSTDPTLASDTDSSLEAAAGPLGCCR

[3] = target: Dual specificity mitogen-activated protein kinase kinase 1 (Homo sapiens, UniProt Q02750); experiment: Inhibitory activity against MEK1
Chain of Dual specificity mitogen-activated protein kinase kinase 1 (Q02750 whole entry): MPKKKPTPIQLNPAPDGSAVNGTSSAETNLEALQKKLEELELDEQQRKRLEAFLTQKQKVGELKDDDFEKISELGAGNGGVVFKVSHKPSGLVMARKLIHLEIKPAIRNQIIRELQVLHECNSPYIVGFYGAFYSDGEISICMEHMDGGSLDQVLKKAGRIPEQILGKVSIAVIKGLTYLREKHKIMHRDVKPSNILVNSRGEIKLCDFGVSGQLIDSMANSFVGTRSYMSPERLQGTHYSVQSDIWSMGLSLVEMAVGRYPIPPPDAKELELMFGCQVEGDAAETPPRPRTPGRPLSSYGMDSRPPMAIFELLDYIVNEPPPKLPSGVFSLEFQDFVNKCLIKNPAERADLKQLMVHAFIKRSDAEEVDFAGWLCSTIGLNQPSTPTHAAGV

[4] = Aqueous solubility at pH 6.5; type: physicochemical
Method in brief: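 Thermodynamic shake-flask method: crystalline solid (0.5 mg, crystallinity confirmed by polarizing microscopy) in 0.5 mL 10 mM potassium phosphate, pH 6.5, swirled 24 h at room temperature. Filtered aliquots were quantified by HPLC-PDA against a calibration curve.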

[5] = target: Tyrosine-protein kinase Lck (Homo sapiens) (UniProt P06239); experiment: Inhibition of LCK at 10 uM; method in brief: as §1
Chain of Tyrosine-protein kinase Lck (Homo sapiens) (P06239 2-509 limits assumed): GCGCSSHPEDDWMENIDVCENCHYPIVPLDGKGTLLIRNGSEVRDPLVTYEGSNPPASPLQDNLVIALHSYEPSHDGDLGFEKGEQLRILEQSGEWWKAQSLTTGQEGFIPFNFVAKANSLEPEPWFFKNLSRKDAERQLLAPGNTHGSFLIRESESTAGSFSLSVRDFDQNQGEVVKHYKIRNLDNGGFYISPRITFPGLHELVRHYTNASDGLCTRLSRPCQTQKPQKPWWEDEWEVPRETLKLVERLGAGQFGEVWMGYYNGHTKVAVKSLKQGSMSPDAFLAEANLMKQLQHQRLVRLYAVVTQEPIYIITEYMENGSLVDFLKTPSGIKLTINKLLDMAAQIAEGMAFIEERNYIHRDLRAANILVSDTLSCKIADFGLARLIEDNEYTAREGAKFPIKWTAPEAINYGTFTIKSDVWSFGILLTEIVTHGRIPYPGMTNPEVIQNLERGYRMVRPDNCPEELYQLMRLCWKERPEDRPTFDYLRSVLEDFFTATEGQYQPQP

[6] = target: Dual specificity tyrosine-phosphorylation-regulated kinase 1A (Homo sapiens) (UniProt Q13627); experiment: Inhibition of DYRK1a at 10 uM; method in brief: as §1
[7] = target: T1, MAP kinase-activated protein kinase 5 (Homo sapiens) (UniProt Q8IW41); experiment: Inhibition of PRAK at 10 uM; method in brief: as §1
T1 sequence (whole entry): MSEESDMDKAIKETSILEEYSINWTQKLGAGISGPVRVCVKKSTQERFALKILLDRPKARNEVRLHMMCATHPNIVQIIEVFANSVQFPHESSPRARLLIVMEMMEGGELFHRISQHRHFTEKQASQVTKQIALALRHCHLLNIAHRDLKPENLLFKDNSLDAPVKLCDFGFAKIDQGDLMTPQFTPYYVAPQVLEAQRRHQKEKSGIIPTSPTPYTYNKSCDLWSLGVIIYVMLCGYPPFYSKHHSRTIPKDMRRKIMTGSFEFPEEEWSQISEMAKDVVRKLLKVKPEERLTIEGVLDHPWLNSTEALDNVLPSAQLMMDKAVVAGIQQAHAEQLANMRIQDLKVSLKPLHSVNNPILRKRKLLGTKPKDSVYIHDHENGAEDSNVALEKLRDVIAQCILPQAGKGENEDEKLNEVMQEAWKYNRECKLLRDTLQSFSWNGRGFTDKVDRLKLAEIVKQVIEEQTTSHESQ

Chain of Mitogen-activated protein kinase 11 (Homo sapiens) (Q15759 whole entry): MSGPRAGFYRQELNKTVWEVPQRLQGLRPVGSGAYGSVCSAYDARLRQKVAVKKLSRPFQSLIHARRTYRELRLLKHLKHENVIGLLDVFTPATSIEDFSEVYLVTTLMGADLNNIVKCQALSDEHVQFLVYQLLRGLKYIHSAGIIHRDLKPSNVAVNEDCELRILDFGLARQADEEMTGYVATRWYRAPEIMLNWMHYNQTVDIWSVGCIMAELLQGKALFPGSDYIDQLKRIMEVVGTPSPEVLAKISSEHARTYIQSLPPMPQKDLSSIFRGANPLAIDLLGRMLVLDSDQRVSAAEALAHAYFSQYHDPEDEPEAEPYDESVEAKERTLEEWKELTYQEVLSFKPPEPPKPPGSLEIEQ

Row | Structure (SMILES) | inhibition [1] | inhibition [2] | IC50 [3] | solubility [4] | inhibition [5] | inhibition [6] | inhibition [7]
1 | CONC(=O)c1cn(C)c(=O)c(C)c1Nc1ccc(Br)cc1F | 5% | 7% | 105 nM | 200 µg/mL (≈ 521 µM) | -1% | 2% | 9%
2 | CCONC(=O)c1cn(C)c(=O)c(C)c1Nc1ccc(Br)cc1F | 13% | 23% |  | 60 µg/mL (≈ 151 µM) | 9% | 15% | 18%
3 | Cc1c(Nc2ccc(Br)cc2F)c(C(=O)NOCCO)cn(C)c1=O | 16% | 23% | 18 nM | 450 µg/mL (≈ 1090 µM) | 13% | 10% | 16%

— ChEMBL document CHEMBL1147738, “Potent and selective mitogen-activated protein kinase kinase (MEK) 1,2 inhibitors. 1. 4-(4-bromo-2-fluorophenylamino)-1- methylpyridin-2(1H)-ones” (J Med Chem, 2006)
